Assay [1] relates to Nucleophosmin (Homo sapiens), P06748 [T199N]. Briefly: Inhibition of phosphorylated NPM1 recruitment to chromatic in 6 Gy irradiated human A549 cells assessed as band intensity ratio of protein solubility measured as extraction of pT199NPM1 pretreated 30 mins and measured after 90 mins of irradiation at 25 uM by Western blot analysis in presence of high NP-40 lysis buffer relative to DMSO control. The class given is cell-based. The gist of the method:
(§1)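 A549 cells at 70–80% confluency were exposed to compound for 30 min, given 6 Gy from a Cs137 source at 2 Gy/min, and held 90 min at 37°C. Equal protein was run on 10% SDS-PAGE and immunoblotted for pT199 NPM1 and total NPM1. Band intensity ratio = (compound+6 Gy)/(DMSO+6 Gy).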
Background: Immunoblotting shows a protein as a band on a membrane.

For assay [2] the test system is unchanged. Description: Inhibition of phosphorylated NPM1 recruitment to chromatic in 6 Gy irradiated human IMR90 cells assessed as extraction of pT199NPM1 pretreated 30 mins and measured after 90 mins of irradiation at 25 uM by Western blot analysis relative to DMSO control in presence of high NP-40 lysis buffer. The class given is cell-based. The conditions noted are these: IMR-90. Summed up:
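IMR-90 normal lung fibroblasts, grown in DMEM, received 25 μM drug for 30 min, were irradiated, and were incubated 90 min. Total lysate was prepared with NP-40 lysis buffer and analysed by Western blot for pT199 NPM1.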

The test system is the same in assay [3]. Briefly: Inhibition of phosphorylated NPM1 recruitment to chromatic in 6 Gy irradiated human A549 cells assessed as extraction of pT199NPM1 pretreated 30 mins and measured after 90 mins of irradiation at 25 uM by Western blot analysis in presence of high salt lysis buffer. It is filed as cell-based. Summed up: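 A549 cells were dosed with 25 μM drug for 30 min, irradiated, and incubated 90 min. Nuclei were isolated on ice, then extracted in high salt buffer (10 mM HEPES pH 7.2, 420 mM NaCl, 1.5 mM MgCl2, 0.5 mM DTT, 25% glycerol). Extracts were immunoblotted for pT199 NPM1 and total NPM1.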

Assay [4] has the same test system. Briefly: Inhibition of phosphorylated NPM1 recruitment to chromatic in 6 Gy irradiated human A549 cells assessed as extraction of pT199NPM1 pretreated 30 mins and measured after 90 mins of irradiation at 25 uM by Western blot analysis in presence of high NP-40 lysis buffer. The class given is cell-based.
Assay [5] has the same test system. Description: Inhibition of phosphorylated NPM1 recruitment to chromatic in 6 Gy irradiated human A549 cells assessed as extraction of pT199NPM1 pretreated 30 mins and measured after 90 mins of irradiation at 25 uM by Western blot analysis in presence of high RIPA lysis buffer. The class given is cell-based.
Assay [6] has the same test system. Description: Inhibition of phosphorylated NPM1 recruitment to chromatic in 6 Gy irradiated human A549 cells assessed as increase in protein solubility as extraction of pT199NPM1 pretreated 30 mins and measured after 90 mins of irradiation at 10 uM by Western blot analysis. The class given is cell-based. The gist of the method: (§2)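 Drug or DMSO at various concentrations was present on A549 cells for 30 min before, during, and 90 min after 0 or 6 Gy. Nuclear proteins were extracted in 420 mM NaCl high salt buffer and blotted for pT199 NPM1. Buffer-soluble pNPM1 in irradiated cells was quantified relative to non-irradiated cells (±SD, N=3). EC50 was taken from the band intensity plot.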

In assay [7] the target is T1, Nucleophosmin (Homo sapiens, UniProt P06748, T199N). Briefly: Inhibition of phosphorylated NPM1 recruitment to chromatic in 6 Gy irradiated human A549 cells assessed as increase in protein solubility as extraction of pT199NPM1 pretreated 30 mins and measured after 90 mins of irradiation by Western blot analysis. It is filed as cell-based. The gist of the method:
as §2

For assay [8], the system named is Nucleophosmin (Homo sapiens), P06748 [T199N]. Description: Inhibition of phosphorylated NPM1 recruitment to chromatic in 6 Gy irradiated human A549 cells assessed as increase in protein solubility as extraction of pT199NPM1 pretreated 30 mins and measured after 90 mins of irradiation by Western blot analysis relative to YTR107 in presence of high NP-40 lysis buffer. The class given is cell-based.

Assay [9] deals with T1, Nucleophosmin. Description: Inhibition of phosphorylated NPM1 recruitment to chromatic in 6 Gy irradiated human A549 cells assessed as extraction of pT199NPM1 pretreated 30 mins and measured after 90 mins of irradiation by Western blot analysis in presence of high NP-40 lysis buffer. It is filed as cell-based.
Assay [10] deals with Nucleophosmin (Homo sapiens), P06748 [T199N]. Description: Inhibition of phosphorylated NPM1 recruitment to chromatic in 6 Gy irradiated human A549 cells assessed as band intensity ratio of protein solubility measured as extraction of pT199NPM1 pretreated 30 mins and measured after 90 mins of irradiation at 2.5 uM by Western blot analysis in presence of high NP-40 lysis buffer relative to DMSO control. It is filed as cell-based.

For the next assay, the system named is NCI-H460. Briefly: Radiodensitization of 6 Gy irradiated human H460 cells assessed as colony formation pretreated 30 mins followed by irradiated for 90 mins and washed off measured after 10 to 14 days incubation at 5 uM by trypan blue assay. The class given is functional, cell-based. Summed up:
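H460 cells, grown in RPMI-1640, were plated in T25 flasks and exposed to 5 μM drug at 37°C for 30 min. They were then irradiated at various radiation doses and incubated 90 min. Drug was washed off with PBS and fresh medium added. Flasks were kept 10–14 days, and colonies were stained with trypan blue and counted.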

Assay [11] has as its target Nucleophosmin (Homo sapiens) (UniProt P06748). Briefly: Inhibition of phosphorylated NPM1 recruitment to chromatic in 6 Gy irradiated human A549 cells assessed as increase in solubility of protein pretreated 30 mins and measured after 90 mins of irradiation at 2.5 to 5 uM by Western blot analysis relative to DMSO control in presence of high NP-40 lysis buffer. It is filed as cell-based.

Assay [12] shares this target. Description: Inhibition of phosphorylated NPM1 recruitment to chromatic in 6 Gy irradiated human A549 cells assessed as increase in solubility of protein pretreated 30 mins and measured after 90 mins of irradiation at 5 uM by Western blot analysis relative to DMSO control in presence of high NP-40 lysis buffer. The class given is cell-based.
In assay [13] the test system is Nucleophosmin (Homo sapiens), P06748 [T199N]. Description: Inhibition of phosphorylated NPM1 recruitment to chromatic in 6 Gy irradiated human A549 cells assessed as extraction of pT199NPM1 pretreated 30 mins and measured after 90 mins of irradiation at 2.5 uM by Western blot analysis relative to DMSO control in presence of high NP-40 lysis buffer. The class given is cell-based. The gist of the method:
as §1

pEC50: −log10 of the molar value. Activity calls are given as the source filed them. The calls are words filed in the database; no cut-off is given here.

Sequence of Nucleophosmin (Homo sapiens), P06748 [T199N] (P06748 whole entry T199N): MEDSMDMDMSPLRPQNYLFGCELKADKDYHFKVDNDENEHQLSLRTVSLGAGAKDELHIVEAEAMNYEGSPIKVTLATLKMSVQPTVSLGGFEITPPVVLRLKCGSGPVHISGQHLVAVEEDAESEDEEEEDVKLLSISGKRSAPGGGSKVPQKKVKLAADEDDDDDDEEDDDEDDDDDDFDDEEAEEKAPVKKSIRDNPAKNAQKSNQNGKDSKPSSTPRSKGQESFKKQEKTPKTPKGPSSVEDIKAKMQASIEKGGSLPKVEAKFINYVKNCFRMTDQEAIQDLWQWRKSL
Sequence of Nucleophosmin (Homo sapiens) (P06748 whole entry): as the sequence (P06748 whole entry T199N) above, with N199T counted along it
T1 sequence (P06748 whole entry T199N): as the sequence (P06748 whole entry T199N) above

For `COc1ccc(Cn2c(C)c(C=C3C(=O)NC(=S)NC3=O)c3ccccc32)c(OC)c1`, in [1], the Ratio came out at 1.22. On to `N#Cc1ccc(Cn2cc(C=C3C(=O)NC(=O)NC3=O)c3ccccc32)cc1`, for which the result in assay [2] was inactive. In addition, the result in assay [3], in assay [4], in assay [5] and in assay [6] was Active. Moreover, the Ratio in assay [1] was found to be 1.51. On Nucleophosmin [7], the pEC50 is 5.01. Consider `Cc1c(C=C2C(=O)NC(=S)NC2=O)c2ccccc2n1Cc1ccc(Br)cc1`, for which the fold change (FC) in [8] was found to be 4. In addition, the pEC50 at Nucleophosmin [9] was 5.60. For the same compound, the Ratio in assay [10] is 1.78. Also, in the assay on NCI-H460, the outcome was Active. For `Cc1c(C=C2C(=O)NC(=O)NC2=O)c2ccccc2n1Cc1ccccc1`, the Ratio in assay [1] was 1.53. The same measure, in the same setting: next, `COC(=O)c1ccc(Cn2c(C)c(C=C3C(=O)NC(=S)NC3=O)c3ccccc32)cc1`: 1.74. On to `Cc1c(C=C2C(=O)NC(=S)NC2=O)c2ccccc2n1Cc1ccccc1C(F)(F)F`, for which, in assay [1], the Ratio amounted to 1.54.

With `Cc1c(C=C2C(=O)NC(=O)NC2=O)c2ccccc2n1Cc1ccccc1Br`, the Ratio in [1] was 1.05.

On to `Cc1c(C=C2C(=O)NC(=O)NC2=O)c2ccccc2n1Cc1ccccc1C(F)(F)F`, for which the Ratio in assay [1] is 1.16.

With `COc1cc(Cn2c(C)c(C=C3C(=O)NC(=O)NC3=O)c3ccccc32)cc(OC)c1OC`, the Ratio in [1] came to 1.16. Consider `COc1cc(Cn2c(C)c(C=C3C(=O)NC(=O)NC3=O)c3ccccc32)cc(OC)c1`, for which, in assay [11], the outcome was inactive. Moreover, the Ratio in assay [1] is 1.63. In the case of `Cc1c(C=C2C(=O)NC(=S)NC2=O)c2ccccc2n1Cc1ccc(C#N)cc1`, the Ratio in assay [1] turned out to be 1.86. On to `Cc1c(C=C2C(=O)NC(=O)NC2=O)c2ccccc2n1Cc1ccc(C#N)cc1`, for which the result in assay [12] was Active. Further, in assay [13], the result was inactive. The Ratio in [1] came out at 1.58.

For the compound `COc1cc(Cn2c(C)c(C=C3C(=O)NC(=S)NC3=O)c3ccccc32)cc(OC)c1OC`, the Ratio in [1] amounted to 1.97. Still for that read-out and setting: next, `COc1cc(Cn2c(C)c(C=C3C(=O)NC(=S)NC3=O)c3ccccc32)cc(OC)c1`: 1.97; `Cc1c(C=C2C(=O)NC(=S)NC2=O)c2ccccc2n1Cc1ccccc1`: 1.96; `COC(=O)c1ccc(Cn2c(C)c(C=C3C(=O)NC(=O)NC3=O)c3ccccc32)cc1`: 1.48. With `Cc1c(C=C2C(=O)NC(=S)NC2=O)c2ccccc2n1Cc1ccccc1Br`, in [1], the Ratio was 1.68. On the same count and under the same terms, next, `Cc1c(C=C2C(=O)NC(=O)NC2=O)c2ccccc2n1Cc1ccc(Br)cc1`: 1.23.

The term pEC50 denotes −log10 of the EC50, conventionally taken in molar units.
